Columns and labels:
[1] = target: T1, LsLTC2 (Lactuca sativa, UniProt Q8S3A5); assay: GC-MS of germacrene A from yeast expressing the synthase with ERG20; type: cell-based; details: S. cerevisiae JCR27, endogenous FPP
T1 sequence (Q8S3A5 1-557): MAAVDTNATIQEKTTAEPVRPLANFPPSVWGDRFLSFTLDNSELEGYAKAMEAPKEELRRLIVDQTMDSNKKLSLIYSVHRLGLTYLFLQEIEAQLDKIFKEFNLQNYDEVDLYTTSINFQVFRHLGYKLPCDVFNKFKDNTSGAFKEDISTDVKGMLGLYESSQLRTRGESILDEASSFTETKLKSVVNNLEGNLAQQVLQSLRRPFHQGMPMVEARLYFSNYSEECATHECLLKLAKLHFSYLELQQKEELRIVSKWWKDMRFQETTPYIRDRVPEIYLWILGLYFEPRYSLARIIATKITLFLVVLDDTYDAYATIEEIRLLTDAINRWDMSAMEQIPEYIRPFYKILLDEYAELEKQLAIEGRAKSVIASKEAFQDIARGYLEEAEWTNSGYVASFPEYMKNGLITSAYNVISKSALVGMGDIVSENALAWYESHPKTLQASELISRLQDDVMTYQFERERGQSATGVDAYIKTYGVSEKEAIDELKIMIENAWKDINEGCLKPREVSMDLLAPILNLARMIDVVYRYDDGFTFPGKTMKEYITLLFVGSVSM

[2] = system: LcTPS3; assay: malachite green phosphate-release assay, Michaelis-Menten fit; type: biochemical, Liriodendron chinense; details: 5 mM MgCl2, 50 mM MOPS pH 7.0 (optimum printed as pH 7.5), 35 °C, FPP 0-25 μM
In short: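 Recombinant His-tagged enzyme was expressed from pET-28a(+) in E. coli BL21(DE3) pLysS, induced with 1 mM IPTG at 16 °C for 16 h, and bead-purified. FPP (0–25 μM) was reacted with 5 mM MgCl2 in 50 mM MOPS pH 7.0 at 35 °C for 15 min. Phosphatase-released phosphate was read by malachite green at 620 nm. Km came from a Michaelis–Menten fit of initial velocity versus [FPP].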

[3] = target: T2, STpGMAS (Tanacetum parthenium, UniProt F8UL80); assay: GC-MS of germacrene A from yeast expressing the synthase with ERG20; type: cell-based; details: S. cerevisiae JCR27, endogenous FPP
T2 sequence (F8UL80 1-559): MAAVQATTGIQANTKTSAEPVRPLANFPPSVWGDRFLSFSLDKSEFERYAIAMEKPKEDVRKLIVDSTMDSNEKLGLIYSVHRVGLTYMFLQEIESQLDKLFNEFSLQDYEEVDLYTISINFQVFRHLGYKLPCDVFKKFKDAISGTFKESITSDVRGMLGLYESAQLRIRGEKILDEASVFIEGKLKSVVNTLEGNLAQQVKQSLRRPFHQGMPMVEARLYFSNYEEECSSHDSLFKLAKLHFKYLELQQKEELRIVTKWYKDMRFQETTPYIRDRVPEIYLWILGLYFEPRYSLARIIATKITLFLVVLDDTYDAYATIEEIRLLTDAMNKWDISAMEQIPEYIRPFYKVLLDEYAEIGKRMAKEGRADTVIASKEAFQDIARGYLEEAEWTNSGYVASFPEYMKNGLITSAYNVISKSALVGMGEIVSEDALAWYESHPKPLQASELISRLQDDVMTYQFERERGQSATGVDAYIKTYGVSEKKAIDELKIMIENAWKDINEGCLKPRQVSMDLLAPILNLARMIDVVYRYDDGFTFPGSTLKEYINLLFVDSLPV

Km [2]: 17.7 ± 0.47 µM
Structure (SMILES): CC(C)=CCC/C(C)=C/CC/C(C)=C/COP(=O)(O)OP(=O)(O)O [FPP]
GC-MS of germacrene A from yeast expressing the synthase with ERG20 [1]: co‐expressed LcTPS3, NPGAS, LsLTC2 and STpGMAS with a yeast–derived farnesyl diphosphate synthase (EGR20)
GC-MS of germacrene A from yeast expressing the synthase with ERG20 [3]: co‐expressed LcTPS3, NPGAS, LsLTC2 and STpGMAS with a yeast–derived farnesyl diphosphate synthase (EGR20)
